Data: ChEMBL document CHEMBL1138910, “Racemic and chiral sulfoxides as potential prodrugs of 4-pyrone COX-2 inhibitors” (Bioorg Med Chem Lett, 2006)
Values after ≈ are worked out from the molar mass of the structure shown.

Key:
[1] = Metabolic stability in human liver microsomes at 5 uM after 30 min […]; assay type: ADME, Microsome; conditions: in the assay text read “37 degC” for “30 degC”, read-out: Stability
Rattus norvegicus [2] = species: Rattus norvegicus; assay: Inhibition of yeast-induced pyresis in Wistar rat; assay type: functional
Outline: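 Yeast-induced pyresis in rats, an acute therapeutic protocol with a single oral dose. Temperature was measured at 1 h intervals from 1 to 5 h after dosing. ED50 was derived from four doses with six to eight animals per group.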

Rattus norvegicus [3] = assay: Cmax in Wistar rat after administration as its prodrug at 1 mg/kg, po; assay type: ADME, organism-based; design: dose 1 mg/kg, route oral; conditions: in vivo
Rattus norvegicus [4] = assay: AUC in Wistar rat after administration as its prodrug at 1 mg/kg, po; assay type: ADME, organism-based, Plasma; design: dose 1 mg/kg, route oral; conditions: in vivo
[5] = AUC in Wistar rat at 1 mg/kg, po; assay type: ADME, organism-based; design: dose 1 mg/kg, route oral; conditions: plasma
[6] = Solubility in PBS at pH 7.2, 37 degC after 24 hrs; assay type: physicochemical
[7] = Tmax in Wistar rat at 1 mg/kg, po; assay type: ADME, organism-based; design: dose 1 mg/kg, route oral; conditions: in vivo
[8] = Solubility in simulated gastric fluid at pH 1.8, 37 degC after 24 hrs; assay type: physicochemical
Rattus norvegicus [9] = assay: Ratio AUC for prodrug to the parent compound in Wistar rat at 1 mg/kg, po; assay type: ADME, organism-based; design: dose 1 mg/kg, route oral; conditions: in vivo
Rattus norvegicus [10] = assay: Tmax in Wistar rat after administration as its prodrug at 1 mg/kg, po; assay type: ADME, organism-based; design: dose 1 mg/kg, route oral; conditions: in vivo
Rattus norvegicus [11] = assay: Inhibition of adjuvant-induced arthritis in Wistar rat at 0.01 mg/kg, po; assay type: functional
Outline: (§1)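 Adjuvant-induced arthritis in male Wistar rats run as a therapeutic protocol. Compounds were given orally once daily for 7 days, starting on day 14 after arthritis induction. Paw edema was measured 24 h after the last dose. Results are reported as ED50 from four doses (six to eight animals per group) or as % inhibition at the stated dose.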

[12] = Metabolic stability in rat liver microsomes at 5 uM after 30 min […]; assay type: ADME, Microsome; conditions: in the assay text read “37 degC” for “30 degC”, read-out: Stability
[13] = Cmax in Wistar rat at 1 mg/kg, po; assay type: ADME, organism-based; design: dose 1 mg/kg, route oral; conditions: in vivo
Rattus norvegicus [14] = assay: Inhibition of adjuvant-induced arthritis in Wistar rat at 0.1 mg/kg, po; assay type: functional; outline: as §1
[15] = target: T1, Prostaglandin G/H synthase 2 (Homo sapiens, UniProt P35354); assay: Inhibition of COX2 in human whole blood; assay type: tissue-based
T1 sequence (P35354 whole entry): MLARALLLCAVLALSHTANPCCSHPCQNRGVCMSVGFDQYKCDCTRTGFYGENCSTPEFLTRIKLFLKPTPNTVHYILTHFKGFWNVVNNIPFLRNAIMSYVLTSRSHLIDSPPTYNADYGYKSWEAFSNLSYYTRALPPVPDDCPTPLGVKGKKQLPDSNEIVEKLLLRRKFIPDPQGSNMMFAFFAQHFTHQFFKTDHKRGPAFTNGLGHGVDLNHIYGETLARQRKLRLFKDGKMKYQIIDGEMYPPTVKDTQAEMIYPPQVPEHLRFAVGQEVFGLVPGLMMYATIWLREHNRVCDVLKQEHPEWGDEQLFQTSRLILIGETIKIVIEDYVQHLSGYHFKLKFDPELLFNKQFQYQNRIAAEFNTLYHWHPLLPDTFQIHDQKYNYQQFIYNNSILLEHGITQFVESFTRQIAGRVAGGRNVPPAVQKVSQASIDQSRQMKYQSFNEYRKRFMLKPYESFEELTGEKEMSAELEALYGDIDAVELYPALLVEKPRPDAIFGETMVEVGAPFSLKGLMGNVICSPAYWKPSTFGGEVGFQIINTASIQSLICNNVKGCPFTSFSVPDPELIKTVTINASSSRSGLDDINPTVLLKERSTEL

Rattus norvegicus [16] = assay: Activity against adjuvant-induced arthritis in po dosed Wistar rat; assay type: functional, organism-based; outline: as §1

remaining at 0.5 h, 5 µM [1] [%]	solubility at 24 h [6] [µg/mL]	solubility at 24 h [8] [µg/mL]	remaining at 0.5 h, 5 µM [12] [%]	IC50 [15] [µM]	SMILES	ED50 (Rattus norvegicus [2]) [mg/kg]	also measured
12	1 (≈ 2.21 µM)	4 (≈ 8.82 µM)	34	–	Cc1cc(=O)c(Oc2ccc(Br)cc2F)c(-c2ccc(S(C)(=O)=O)cc2)o1	3.2	Cmax (Rattus norvegicus [3]): 243 ng/mL; AUC (Rattus norvegicus [4]): 1125 ng·h/mL; AUC [5]: 1270 ng·h/mL; Tmax [7]: 2.2 h; Ratio AUC (Rattus norvegicus [9]): 28; Tmax (Rattus norvegicus [10]): 1.5 h; inhibition in vivo at 0.01 mg/kg (Rattus norvegicus [11]): 60%; Cmax [13]: 177 ng/mL
2	7 (≈ 17.8 µM)	9 (≈ 22.9 µM)	26	–	Cc1cc(=O)c(Oc2ccc(F)cc2F)c(-c2ccc(S(C)(=O)=O)cc2)o1	0.7	Cmax (Rattus norvegicus [3]): 2959 ng/mL; AUC (Rattus norvegicus [4]): 18646 ng·h/mL; AUC [5]: 9220 ng·h/mL; Tmax [7]: 1 h; Ratio AUC (Rattus norvegicus [9]): 14; Tmax (Rattus norvegicus [10]): 2.3 h; inhibition in vivo at 0.1 mg/kg (Rattus norvegicus [14]): 68%; Cmax [13]: 1510 ng/mL
41	–	–	67	–	Cc1cc(=O)c(Oc2ccc(Cl)cc2F)c(-c2ccc([S@+](C)[O-])cc2)o1	–	–
42	–	–	80	0.2	Cc1cc(=O)c(Oc2ccc(Br)cc2F)c(-c2ccc([S@+](C)[O-])cc2)o1	–	–
48	–	–	87	–	Cc1cc(=O)c(Oc2ccc(Cl)cc2F)c(-c2ccc([S@@+](C)[O-])cc2)o1	–	–
62	–	–	93	1.58	Cc1cc(=O)c(Oc2ccc(Br)cc2F)c(-c2ccc([S@@+](C)[O-])cc2)o1	–	–
17	–	–	38	0.27	Cc1cc(=O)c(Oc2ccc(F)cc2F)c(-c2ccc([S@+](C)[O-])cc2)o1	–	–
24	150 (≈ 399 µM)	527 (≈ 1400 µM)	54	0.92	Cc1cc(=O)c(Oc2ccc(F)cc2F)c(-c2ccc([S+](C)[O-])cc2)o1 (configuration not stated)	1.3	AUC [5]: 1310 ng·h/mL; Tmax [7]: 0.3 h; inhibition in vivo at 0.1 mg/kg (Rattus norvegicus [14]): 59%; Cmax [13]: 1310 ng/mL
57	37 (≈ 94.2 µM)	70 (≈ 178 µM)	86	–	Cc1cc(=O)c(Oc2ccc(Cl)cc2F)c(-c2ccc([S+](C)[O-])cc2)o1 (configuration not stated)	2.3	inhibition in vivo at 0.1 mg/kg (Rattus norvegicus [14]): 56%
64	15 (≈ 34.3 µM)	31 (≈ 70.9 µM)	77	–	Cc1cc(=O)c(Oc2ccc(Br)cc2F)c(-c2ccc([S+](C)[O-])cc2)o1 (configuration not stated)	2.8	AUC [5]: 43 ng·h/mL; Tmax [7]: 0.3 h; inhibition in vivo at 0.01 mg/kg (Rattus norvegicus [11]): 58%; Cmax [13]: 37 ng/mL
20	–	–	55	2.1	Cc1cc(=O)c(Oc2ccc(F)cc2F)c(-c2ccc([S@@+](C)[O-])cc2)o1	–	–
6	5 (≈ 12.2 µM)	18 (≈ 44 µM)	27	–	Cc1cc(=O)c(Oc2ccc(Cl)cc2F)c(-c2ccc(S(C)(=O)=O)cc2)o1	0.8	inhibition in vivo at 0.1 mg/kg (Rattus norvegicus [14]): 63%
–	–	–	–	–	Cc1ccc(-c2ncc(Cl)cc2-c2ccc(S(C)(=O)=O)cc2)cn1 [ETORICOXIB]	1	EC50 (Rattus norvegicus [16]): 0.44 mg/kg
–	–	–	–	–	CS(=O)(=O)c1ccc(C2=C(c3ccccc3)C(=O)OC2)cc1 [ROFECOXIB]	0.9	EC50 (Rattus norvegicus [16]): 0.3 mg/kg
